Measured values from publication PMC6957770 (Biochemical Journal, 2020).
Several values for one entry are separate records, joined by “and”; a condition that tells them apart may be missing. Equal entries are not always repeated. Entries after “also recorded” stand apart in the source; their conditions may differ. Where two headings read alike, the source gives them in different places.

How the values were obtained:
[1] = molecular target: T1, Full-length PilB (CtPilB) (Chloracidobacterium thermophilum, UniProt G2LDI3); assay: ITC ligand binding to full-length PilB with or without effector; settings: for N, number of ligand binding sites per protein: per PilB hexamer
T1 sequence (G2LDI3 1-614): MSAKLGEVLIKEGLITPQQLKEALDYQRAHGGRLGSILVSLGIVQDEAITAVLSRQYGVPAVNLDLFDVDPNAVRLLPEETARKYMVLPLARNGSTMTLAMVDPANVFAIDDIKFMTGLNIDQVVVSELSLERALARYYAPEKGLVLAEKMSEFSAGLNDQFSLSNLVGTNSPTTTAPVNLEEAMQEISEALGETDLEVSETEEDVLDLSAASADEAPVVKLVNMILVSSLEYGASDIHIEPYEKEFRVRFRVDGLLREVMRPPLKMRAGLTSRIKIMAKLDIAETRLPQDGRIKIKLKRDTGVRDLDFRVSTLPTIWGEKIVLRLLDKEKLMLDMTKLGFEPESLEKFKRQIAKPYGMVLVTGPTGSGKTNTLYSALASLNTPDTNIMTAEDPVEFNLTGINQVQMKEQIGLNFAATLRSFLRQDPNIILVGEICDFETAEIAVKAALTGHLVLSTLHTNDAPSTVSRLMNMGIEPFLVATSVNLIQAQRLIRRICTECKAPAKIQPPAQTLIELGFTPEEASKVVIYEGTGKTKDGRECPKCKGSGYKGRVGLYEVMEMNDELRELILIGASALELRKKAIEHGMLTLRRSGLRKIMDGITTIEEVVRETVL
How it was run: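 ITC at 25 °C using full-length hexameric PilB (expressed in E. coli XL1-Blue; Ni-NTA/SEC) dialysed into activity buffer. cdG runs: 5.3 μM protein, 0.5 mM cdG, one 0.4 μl then 29 × 1 μl injections, 150 s apart. ATPγS/ADP runs: 15 μM protein, 1 mM titrant, one 0.4 μl then 39 × 1 μl injections, 120 s apart. Optional effector pre-incubation: 15 min on ice (cdG 100 μM; ATPγS/ADP 50 μM). Buffer-only heats subtracted; single-site fit.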

PilBΔN = molecular target: T2, PilBΔN (Chloracidobacterium thermophilum, UniProt G2LDI3); assay: ITC ligand binding to PilBΔN; settings: for ΔG / ΔH / N, number of ligand binding sites per protein: ITC; for ΔG / ΔH: 25 °C; for N, number of ligand binding sites per protein: per PilBΔN hexamer
T2 sequence (G2LDI3 140-614): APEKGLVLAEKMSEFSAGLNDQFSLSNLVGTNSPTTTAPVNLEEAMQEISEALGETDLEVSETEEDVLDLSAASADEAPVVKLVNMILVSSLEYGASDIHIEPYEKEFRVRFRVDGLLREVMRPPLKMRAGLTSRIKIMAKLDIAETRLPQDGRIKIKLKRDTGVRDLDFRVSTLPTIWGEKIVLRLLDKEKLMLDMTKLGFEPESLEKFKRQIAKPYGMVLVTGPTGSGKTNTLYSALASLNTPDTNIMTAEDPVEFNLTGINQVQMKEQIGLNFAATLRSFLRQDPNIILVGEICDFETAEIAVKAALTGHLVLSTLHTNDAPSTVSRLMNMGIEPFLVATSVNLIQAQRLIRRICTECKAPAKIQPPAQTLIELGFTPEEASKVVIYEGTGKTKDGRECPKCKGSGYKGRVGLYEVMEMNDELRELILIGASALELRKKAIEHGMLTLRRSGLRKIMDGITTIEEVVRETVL

PilBN = molecular target: T3, PilBN (Chloracidobacterium thermophilum, UniProt G2LDI3); assay: ITC ligand binding to PilBN; settings: for binding detected by ITC: 30 μM PilBN, Supplementary Figure S4A,B
T3 sequence (G2LDI3 1-146): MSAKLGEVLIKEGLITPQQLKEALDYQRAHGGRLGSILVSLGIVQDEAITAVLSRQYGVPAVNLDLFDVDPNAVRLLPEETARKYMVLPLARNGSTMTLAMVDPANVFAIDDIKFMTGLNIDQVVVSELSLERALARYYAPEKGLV
How it was run: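 ITC at 25 °C, 300 rpm stirring. His-tagged PilBN (expressed in E. coli BL21(DE3)) was purified by Ni-NTA and size exclusion, dialysed into activity buffer, and set at 30 μM final in the cell. Syringe held 0.5 mM cdG, given as one 0.4 μl and 29 × 1 μl injections 150 s apart. Buffer-only heats were subtracted. Fit used a single-set-of-identical-sites model; ≥3 independent runs.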

[2] = system: full-length CtPilB ATPase; assay: Malachite green-based ATPase assay of full-length CtPilB in the presence of cdG; assay type: biochemical, Chloracidobacterium thermophilum
How it was run: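 Full-length PilB (75 nM) ATPase was read by malachite green phosphate endpoint after 15 min at 54 °C in activity buffer, with cdG at 0, 2 or 200 μM. Kinetic runs used 0.5 and 1.0 mM ATP with or without cdG. No-protein ATP blanks served as controls.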

VcMshE = settings: in vitro; cited from earlier work
[3] = molecular target: PilBΔN (truncated CtPilB without the first 139 residues) (Chloracidobacterium thermophilum); assay: SEC

| Compound | ΔG ([1]; ITC, 25 °C, no effector) | ΔH ([1]; ITC, 25 °C, no effector) | N, number of ligand binding sites per protein ([1]; ITC, no effector) | ΔG ([1]; effector cdG 100 μM) | ΔH ([1]; effector cdG 100 μM) | N, number of ligand binding sites per protein ([1]; effector cdG 100 μM) | ΔG (PilBΔN; no effector) | ΔH (PilBΔN; no effector) | N, number of ligand binding sites per protein (PilBΔN; no effector) | binding detected by ITC (PilBN) | other results |
| --- | --- | --- | --- | --- | --- | --- | --- | --- | --- | --- | --- |
| Nc1ncnc2c1ncn2[C@@H]1O[C@H](COP(=O)(O)OP(=O)(O)O)[C@@H](O)[C@H]1O [ADP] | -7.3 kcal/mol | -15.4 kcal/mol and -15.4 ± 1.0 kcal/mol | 2.20±0.02 | -6.9 kcal/mol | -46.2 kcal/mol and -46.2 ± 1.6 kcal/mol | 1.79±0.06 | -7.0 kcal/mol | -16.2 kcal/mol and -16.2 ± 0.4 kcal/mol | 2.20±0.03 | no detectable binding; also recorded: without detectable binding | Kd ([1]; read-out: apparent dissociation constant KD, ITC, 25 °C, no effector, 15 μM PilB): 4.3 ± 1 µM |
| Nc1ncnc2c1ncn2[C@@H]1O[C@H](COP(=O)(O)OP(=O)(O)OP(=O)(O)O)[C@@H](O)[C@H]1O [ATP] |  |  |  |  |  |  |  |  |  |  | N, stoichiometry per PilB hexamer ([1]; ITC with ATP, hydrolysis interferes): 2 |
| Nc1ncnc2c1ncn2[C@@H]1O[C@H](CO[P@](=O)(O)O[P@](=O)(O)O[P@@](=O)(O)S)[C@@H](O)[C@H]1O [ATPγS] | -7.4 kcal/mol | -10.3 ± 0.3 kcal/mol | 2.8 and 2.8±0.06 | -7.4 kcal/mol | -10.3 ± 0.3 kcal/mol | 2.91±0.04 | -7.2 kcal/mol | -11.5 kcal/mol and -11.5 ± 0.6 kcal/mol | 2.42±0.07 | no detectable binding; also recorded: without detectable binding | Kd ([1]; apparent dissociation constant KD, ITC, 25 °C, no effector, 15 μM PilB): 3.8 ± 0.5 µM; Kd (PilBΔN): 5.2 ± 0.7 µM; KD for PilBΔN higher than KD for full-length PilB (PilBΔN; PilBΔN versus full-length PilB, no effector): ~40% |
| Nc1nc2c(ncn2[C@@H]2O[C@@H]3COP(=O)(O)O[C@H]4[C@@H](O)[C@H](n5cnc6c(=O)[nH]c(N)nc65)O[C@@H]4COP(=O)(O)O[C@H]3[C@H]2O)c(=O)[nH]1 [cdG, cyclic-di-GMP] |  | -14.5 kcal/mol and -14.5 ± 0.13 kcal/mol | 5.83±0.01 |  |  |  |  |  |  |  | Kd ([1]; apparent dissociation constant KD, ITC, 25 °C, no effector, 5.3 μM PilB): 0.053 ± 0.01 µM; ΔG ([1]; effector ADP 50 μM): -10.6 kcal/mol; ΔH ([1]; effector ADP 50 μM): -12.0 ± 0.09 kcal/mol; N, number of ligand binding sites per protein ([1]; effector ADP 50 μM): 5.94±0.09; ΔH ([1]; effector ATPγS 50 μM): -14.0 ± 0.3 kcal/mol; N, number of ligand binding sites per protein ([1]; effector ATPγS 50 μM): 6.33±0.08; effect on ATPase activity, kinetic assay ([2]; cdG 0, 2 or 200 μM, ATP 0.5 and 1.0 mM, Supplementary Figure S5): not statistically significant; also recorded: did not affect; effect on ATPase activity, endpoint assay ([2]; cdG at 0, 2 and 200 μM, data not shown): no difference; binding detected by ITC (PilBΔN; 5.3 μM PilBΔN, Supplementary Figure S4C): Nor was there any detectable binding; effect of cdG on ATPase activity (VcMshE): only to a very limited extent; Kd (PilBN): 0.107 ± 0.014 µM; ΔG (PilBN; ITC, 25 °C, no effector): -9.5 kcal/mol; ΔH (PilBN; ITC, 25 °C, no effector): -7.4 ± 0.5 kcal/mol; −TΔS (PilBN; ITC, 25 °C, no effector): -2.1 kcal/mol; N, number of ligand binding sites per protein (PilBN; ITC, no effector, PilBN monomer): 1.09±0.03 |
| PilBΔN (truncated CtPilB without the first 139 residues) (from UniProt A0ABV9NNI3 140-574) (domain or fragment) |  |  |  |  |  |  |  |  |  |  | stoichiometry N [3]: 6 |
